Results taken from ChEMBL document CHEMBL4699476, “Structure-based drug optimization and biological evaluation of tetrahydroquinolin derivatives as selective and potent CBP bromodomain inhibitors” (Bioorg Med Chem Lett, 2020).

What was measured:
[1] = molecular target: T1, CREB-binding protein (Homo sapiens, UniProt Q92793); assay: Inhibition of CBP BRD (unknown origin) by TR-FRET assay
Target sequence in this assay (Q92793 whole entry): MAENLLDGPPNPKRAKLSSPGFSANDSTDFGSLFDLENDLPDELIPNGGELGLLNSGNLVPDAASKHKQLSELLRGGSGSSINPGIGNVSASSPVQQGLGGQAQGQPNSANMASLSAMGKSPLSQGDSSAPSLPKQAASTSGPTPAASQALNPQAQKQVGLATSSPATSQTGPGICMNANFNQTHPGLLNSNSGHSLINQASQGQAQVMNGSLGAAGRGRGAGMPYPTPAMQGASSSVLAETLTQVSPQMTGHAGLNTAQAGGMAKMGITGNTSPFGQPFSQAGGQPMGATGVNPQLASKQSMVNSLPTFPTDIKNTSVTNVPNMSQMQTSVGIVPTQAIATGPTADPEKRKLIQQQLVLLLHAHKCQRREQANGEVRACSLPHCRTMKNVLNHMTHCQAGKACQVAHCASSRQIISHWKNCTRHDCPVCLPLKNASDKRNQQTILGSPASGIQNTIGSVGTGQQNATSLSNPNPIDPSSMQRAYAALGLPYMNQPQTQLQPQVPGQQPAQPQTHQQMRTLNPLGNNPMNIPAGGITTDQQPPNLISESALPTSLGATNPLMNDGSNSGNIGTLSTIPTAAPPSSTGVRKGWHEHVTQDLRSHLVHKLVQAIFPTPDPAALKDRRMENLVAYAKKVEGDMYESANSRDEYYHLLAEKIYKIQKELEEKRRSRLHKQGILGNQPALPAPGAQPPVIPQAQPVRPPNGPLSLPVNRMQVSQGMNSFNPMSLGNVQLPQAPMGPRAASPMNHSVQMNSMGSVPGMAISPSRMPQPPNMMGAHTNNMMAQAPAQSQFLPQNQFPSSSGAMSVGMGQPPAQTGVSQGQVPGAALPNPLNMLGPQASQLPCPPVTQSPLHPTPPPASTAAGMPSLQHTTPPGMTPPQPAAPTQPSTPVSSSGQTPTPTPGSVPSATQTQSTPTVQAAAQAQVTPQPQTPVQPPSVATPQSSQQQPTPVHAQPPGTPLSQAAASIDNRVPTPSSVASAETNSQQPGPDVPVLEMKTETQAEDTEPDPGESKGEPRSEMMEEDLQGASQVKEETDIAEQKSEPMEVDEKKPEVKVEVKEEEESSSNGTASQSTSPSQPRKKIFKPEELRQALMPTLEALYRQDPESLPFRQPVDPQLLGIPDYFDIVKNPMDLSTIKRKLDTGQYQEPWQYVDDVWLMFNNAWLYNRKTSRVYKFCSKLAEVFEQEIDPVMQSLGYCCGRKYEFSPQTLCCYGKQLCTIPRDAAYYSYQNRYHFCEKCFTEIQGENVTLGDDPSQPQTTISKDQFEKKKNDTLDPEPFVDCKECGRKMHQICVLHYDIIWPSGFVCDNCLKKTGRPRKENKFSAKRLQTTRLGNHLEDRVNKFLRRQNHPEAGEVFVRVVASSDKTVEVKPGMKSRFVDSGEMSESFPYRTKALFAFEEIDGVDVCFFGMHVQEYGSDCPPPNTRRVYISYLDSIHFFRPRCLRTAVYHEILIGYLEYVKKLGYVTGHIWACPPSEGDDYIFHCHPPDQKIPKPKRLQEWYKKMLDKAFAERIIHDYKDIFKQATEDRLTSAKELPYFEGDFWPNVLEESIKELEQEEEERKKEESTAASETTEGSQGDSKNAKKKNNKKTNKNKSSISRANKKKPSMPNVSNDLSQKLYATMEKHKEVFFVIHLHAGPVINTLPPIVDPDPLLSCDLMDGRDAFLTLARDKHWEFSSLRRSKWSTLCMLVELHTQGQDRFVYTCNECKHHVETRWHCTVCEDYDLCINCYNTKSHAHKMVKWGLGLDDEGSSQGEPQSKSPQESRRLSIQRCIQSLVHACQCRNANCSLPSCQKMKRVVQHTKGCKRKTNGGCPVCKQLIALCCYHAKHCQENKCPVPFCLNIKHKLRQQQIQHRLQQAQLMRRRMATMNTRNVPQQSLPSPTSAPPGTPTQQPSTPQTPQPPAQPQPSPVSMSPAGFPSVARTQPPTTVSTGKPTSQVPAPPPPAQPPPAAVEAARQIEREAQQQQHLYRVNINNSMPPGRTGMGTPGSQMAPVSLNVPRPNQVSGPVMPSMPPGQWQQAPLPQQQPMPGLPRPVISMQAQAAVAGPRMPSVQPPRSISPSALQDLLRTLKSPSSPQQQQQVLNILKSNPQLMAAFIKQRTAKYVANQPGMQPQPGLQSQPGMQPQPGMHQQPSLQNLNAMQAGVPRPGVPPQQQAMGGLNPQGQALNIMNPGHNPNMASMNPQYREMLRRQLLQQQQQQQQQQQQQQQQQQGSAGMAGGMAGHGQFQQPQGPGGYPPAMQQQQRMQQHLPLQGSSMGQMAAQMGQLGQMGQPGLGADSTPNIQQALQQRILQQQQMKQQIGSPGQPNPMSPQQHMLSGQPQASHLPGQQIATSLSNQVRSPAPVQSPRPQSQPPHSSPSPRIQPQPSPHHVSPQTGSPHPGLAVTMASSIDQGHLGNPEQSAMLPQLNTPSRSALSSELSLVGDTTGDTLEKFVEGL

[2] = test system: MV4-11; assay: Antiproliferative activity against human MV4-11 cells at 6.25 uM incubated for 6 days relative to control; format: functional; conditions: MV4-11, 144 h, time 6 day
Procedure, shortened: (§1)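 MV4-11 AML cells exposed to test agent at 6.25 or 1.56 µM for 6 days; viability read as percent growth inhibition versus control; inhibition rates are means of at least two determinations.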

[3] = test system: MV4-11; assay: Antiproliferative activity against human MV4-11 cells incubated for 6 days relative to control; format: functional, cell-based; conditions: MV4-11, 144 h
Procedure, shortened: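 MV4-11 cells treated for 6 days; IC50 derived for agents giving over 50% growth inhibition at 1.56 µM; values reported with ± error.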

[4] = test system: MV4-11; assay: Antiproliferative activity against human MV4-11 cells at 1.56 uM incubated for 6 days relative to control; format: functional; conditions: MV4-11, 144 h, time 6 day; procedure, shortened: as §1
[5] = molecular target: T1, CREB-binding protein; assay: Inhibition of GST-tagged CBP BRD (unknown origin) incubated for 30 mins by HTRF assay
Target sequence in this assay (Q92793 whole entry): as above

[6] = molecular target: T2, Bromodomain-containing protein 4 (Homo sapiens, UniProt O60885); assay: Inhibition of BRD4 BD1 (unknown origin) by ALPHAScreen assay
[7] = molecular target: T2, Bromodomain-containing protein 4; assay: Inhibition of BRD4 BD2 (unknown origin) by ALPHAScreen assay
[8] = organism: Homo sapiens; assay: Selectivity index, ratio of IC50 for BR4 BD2 (unknown origin) to IC50 for CBP BRD (unknown origin)
[9] = organism: Homo sapiens; assay: Selectivity index, ratio of IC50 for BR4 BD1 (unknown origin) to IC50 for CBP BRD (unknown origin)
[10] = molecular target: T1, CREB-binding protein; assay: Binding affinity to CBP BRD (unknown origin) by microscale thermophoresis assay
Target sequence in this assay (Q92793 whole entry): as above

[11] = molecular target: T1, CREB-binding protein; assay: Inhibition of CBP in human MV4-11 cells assessed as decrease in c-myc protein expression incubated for 12 hrs by Western blot analysis; format: cell-based; conditions: dose microM 0.25-2, time 12.0 hrs
Procedure, shortened: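 MV4-11 cells treated at 0, 0.25, 0.5, 1 and 2 µM for 12 h; c-Myc protein level assessed by Western blot.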
Target sequence in this assay (Q92793 2-2442 limits assumed): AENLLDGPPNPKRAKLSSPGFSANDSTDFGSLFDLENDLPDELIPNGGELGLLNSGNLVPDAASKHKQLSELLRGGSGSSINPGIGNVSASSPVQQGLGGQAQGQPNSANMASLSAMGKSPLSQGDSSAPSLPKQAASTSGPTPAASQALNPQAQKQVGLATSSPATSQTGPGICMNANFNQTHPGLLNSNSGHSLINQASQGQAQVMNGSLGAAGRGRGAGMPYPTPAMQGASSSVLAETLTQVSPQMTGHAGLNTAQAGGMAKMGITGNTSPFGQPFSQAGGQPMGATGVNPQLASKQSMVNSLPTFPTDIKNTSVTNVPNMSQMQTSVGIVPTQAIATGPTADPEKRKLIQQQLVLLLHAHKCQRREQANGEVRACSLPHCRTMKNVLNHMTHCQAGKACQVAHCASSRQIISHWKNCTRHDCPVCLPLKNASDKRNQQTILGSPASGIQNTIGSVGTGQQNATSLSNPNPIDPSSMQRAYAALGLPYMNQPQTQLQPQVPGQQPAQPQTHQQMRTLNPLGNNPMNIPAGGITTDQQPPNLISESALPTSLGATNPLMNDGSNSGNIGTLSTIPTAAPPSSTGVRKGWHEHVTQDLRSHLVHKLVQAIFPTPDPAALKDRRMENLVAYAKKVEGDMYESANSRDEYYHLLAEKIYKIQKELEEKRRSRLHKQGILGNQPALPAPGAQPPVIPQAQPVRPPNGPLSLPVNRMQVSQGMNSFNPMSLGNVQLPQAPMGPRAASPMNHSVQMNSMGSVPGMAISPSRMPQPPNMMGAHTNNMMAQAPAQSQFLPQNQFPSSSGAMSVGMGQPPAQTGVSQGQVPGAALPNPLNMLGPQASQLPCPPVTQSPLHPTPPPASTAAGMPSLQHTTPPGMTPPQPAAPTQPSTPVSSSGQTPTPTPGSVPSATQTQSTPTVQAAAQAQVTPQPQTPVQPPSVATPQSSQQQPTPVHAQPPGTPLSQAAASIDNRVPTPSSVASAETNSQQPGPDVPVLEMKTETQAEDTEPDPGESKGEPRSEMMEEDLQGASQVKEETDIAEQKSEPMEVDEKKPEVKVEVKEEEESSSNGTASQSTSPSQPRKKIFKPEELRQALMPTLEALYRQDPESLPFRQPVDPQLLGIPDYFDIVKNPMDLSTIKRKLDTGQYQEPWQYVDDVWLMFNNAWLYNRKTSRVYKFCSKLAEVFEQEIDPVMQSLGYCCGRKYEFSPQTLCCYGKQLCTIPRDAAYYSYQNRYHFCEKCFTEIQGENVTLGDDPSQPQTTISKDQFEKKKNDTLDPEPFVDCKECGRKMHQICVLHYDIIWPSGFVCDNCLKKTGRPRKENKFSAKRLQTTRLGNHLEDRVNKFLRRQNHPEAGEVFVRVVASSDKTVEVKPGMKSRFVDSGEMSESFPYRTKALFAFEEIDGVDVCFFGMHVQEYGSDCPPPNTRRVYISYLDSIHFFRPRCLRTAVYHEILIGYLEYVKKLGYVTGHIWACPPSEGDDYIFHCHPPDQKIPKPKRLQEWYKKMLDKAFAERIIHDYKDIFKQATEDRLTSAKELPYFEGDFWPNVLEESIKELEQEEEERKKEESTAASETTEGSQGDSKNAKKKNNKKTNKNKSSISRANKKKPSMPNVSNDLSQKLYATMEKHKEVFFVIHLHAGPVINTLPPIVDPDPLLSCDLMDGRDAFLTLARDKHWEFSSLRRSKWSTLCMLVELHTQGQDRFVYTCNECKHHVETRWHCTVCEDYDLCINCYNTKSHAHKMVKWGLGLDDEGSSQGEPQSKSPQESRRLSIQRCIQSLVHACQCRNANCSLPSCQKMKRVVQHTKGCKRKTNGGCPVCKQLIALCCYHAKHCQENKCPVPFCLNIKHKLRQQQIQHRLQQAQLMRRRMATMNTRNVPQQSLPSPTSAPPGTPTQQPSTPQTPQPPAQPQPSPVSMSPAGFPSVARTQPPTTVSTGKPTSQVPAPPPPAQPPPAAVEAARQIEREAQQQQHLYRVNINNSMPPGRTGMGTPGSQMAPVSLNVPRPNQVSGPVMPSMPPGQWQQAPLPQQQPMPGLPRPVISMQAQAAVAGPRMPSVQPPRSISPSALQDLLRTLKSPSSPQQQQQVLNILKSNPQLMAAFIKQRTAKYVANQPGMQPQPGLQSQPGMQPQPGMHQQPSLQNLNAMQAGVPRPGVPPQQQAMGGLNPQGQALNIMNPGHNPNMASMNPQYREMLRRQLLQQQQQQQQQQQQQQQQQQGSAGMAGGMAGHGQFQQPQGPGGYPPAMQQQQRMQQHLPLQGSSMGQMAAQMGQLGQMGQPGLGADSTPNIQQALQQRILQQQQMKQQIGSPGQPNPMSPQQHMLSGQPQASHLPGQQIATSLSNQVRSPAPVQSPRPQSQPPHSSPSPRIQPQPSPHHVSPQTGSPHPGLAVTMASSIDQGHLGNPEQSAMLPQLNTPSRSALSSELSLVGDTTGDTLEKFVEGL

| SMILES | IC50 [1] [nM] | inhibition at 6.25 µM [2] [%] | inhibition at 1.56 µM [4] [%] | further results |
| --- | --- | --- | --- | --- |
| CNC(=O)N1CCCc2ccc(NC(=O)c3cccc(-c4ccccc4)c3)cc21 |  | 60.4 | 10.7 | IC50 [5]: 8410 nM |
| CNC(=O)N1CCCc2ccc(NC(=O)c3ccc(-c4ccccn4)cc3)cc21 | 102 | 79.2 | 31.9 |  |
| CNC(=O)N1CCCc2ccc(NC(=O)c3cccc(-c4cnn(S(C)(=O)=O)c4)c3)cc21 | 286 | 18 | 1.6 |  |
| CNC(=O)N1CCCc2ccc(NC(=O)c3cccc(-c4cc[nH]n4)c3)cc21 | 92.9 | 89.7 | 27.3 |  |
| CNC(=O)N1CCCc2ccc(NC(=O)c3ccc(-c4ccccc4)cc3)cc21 | 195 | 74.3 | 19.6 |  |
| CNC(=O)N1CCCc2ccc(NC(=O)c3ccccc3-c3ccccc3)cc21 |  | 1.39 | 2.83 | IC50 [5]: 213 nM |
| C[C@@H]1CC(=O)Nc2cccc(-c3ccc4c(c3)c(-c3cnn(C)c3)nn4C)c2N1 |  |  |  | IC50 [6]: 12000 nM; IC50 [7]: 18800 nM |
| CNC(=O)N1CCCc2ccc(NC(=O)c3ccc(-c4cnn(S(C)(=O)=O)c4)cc3)cc21 | 93.1 | 40.2 | 4.5 |  |
| COC(=O)N1CCCc2ccc(NC(=O)C3CC=CCC3C(=O)O)cc21 (centres undefined) |  |  |  | IC50 [5]: 2300 nM |
| CNC(=O)N1CCCc2ccc(NC(=O)c3cccc(-c4ccn(S(C)(=O)=O)n4)c3)cc21 | 103 | 37 | 4.03 |  |
| CNC(=O)N1CCCc2ccc(NC(=O)c3ccc(-c4cnn(C(C)=O)c4)cc3)cc21 | 85.2 | 83.8 | 23.9 |  |
| CNC(=O)N1CCCc2ccc(NC(=O)c3cccc(-c4cn[nH]c4)c3)cc21 | 91.3 | 77.7 | 27.9 |  |
| CNC(=O)N1CCCc2ccc(NC(=O)c3cccc(-c4ccn(C(C)=O)n4)c3)cc21 | 94.6 | 87.6 | 27.6 |  |
| CNC(=O)N1CCCc2ccc(NC(=O)c3ccc(-c4ccncc4)cc3)cc21 | 89.2 | 88.7 | 37.6 |  |

Further lines, with some results ahead:

| IC50 [1] [nM] | SMILES | inhibition at 6.25 µM [2] [%] | inhibition at 1.56 µM [4] [%] | further results |
| --- | --- | --- | --- | --- |
| 37.4 | CNC(=O)N1CCCc2ccc(NC(=O)c3ccc(-c4cnn(C)c4)cc3)cc21 | 94.4 | 77.3 | IC50 [3]: 730 nM |
| 45.7 | CNC(=O)N1CCCc2ccc(NC(=O)c3cccc(-c4ccn(C)n4)c3)cc21 | 99.5 | 70.5 | IC50 [3]: 980 nM |
| 52.3 | CNC(=O)N1CCCc2ccc(NC(=O)c3ccc(-c4ccn(C(C)=O)n4)cc3)cc21 | 91.3 | 35.8 |  |
| 53.7 | CNC(=O)N1CCCc2ccc(NC(=O)c3ccc(-c4cccnc4)cc3)cc21 | 92.1 | 62.5 | IC50 [3]: 1160 nM |
| 47.7 | CNC(=O)N1CCCc2ccc(NC(=O)c3ccc(-c4cn[nH]c4)cc3)cc21 | 98.3 | 73.5 | IC50 [3]: 870 nM |
| 76.5 | CNC(=O)N1CCCc2ccc(NC(=O)c3cccc(-c4cnn(C(C)=O)c4)c3)cc21 | 82 | 33.5 |  |
| 63.3 | CNC(=O)N1CCCc2ccc(NC(=O)c3cccc(-c4ccncc4)c3)cc21 |  |  | IC50 [5]: 63.3 nM |
| 74.4 | CNC(=O)N1CCCc2ccc(NC(=O)c3ccc(-c4ccn(S(C)(=O)=O)n4)cc3)cc21 | 57.2 | 8.81 |  |
| 55.4 | CNC(=O)N1CCCc2ccc(NC(=O)c3cccc(-c4cnn(C)c4)c3)cc21 | 93.5 | 71.2 | IC50 [3]: 1040 nM |
| 19.5 | CNC(=O)N1CCCc2ccc(NC(=O)c3ccc(-c4cc[nH]n4)cc3)cc21 | 99.1 | 92.5 | Ratio IC50 [8]: > 400; IC50 [6]: 8400 nM; Ratio IC50 [9]: > 400; IC50 [3]: 550 nM; Kd [10]: 25.4 nM; IC50 [7]: 19000 nM; inhibition [11]: Dose-dependent effect |
| 40.2 | CNC(=O)N1CCCc2ccc(NC(=O)c3ccc(-c4ccn(C)n4)cc3)cc21 | 97 | 72.2 | IC50 [3]: 830 nM |
